TCR CD3 inh = human TCR-CD3 binding inhibition. inhibition, % at 9.4 µM. TAMRA-labeled TCR probe fluorescence, biochemical. 0.37% of 360,000 active; in the data active = inhibition above about 19%;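 also: recombinant mutant TCR 2C K166C tagged with TAMRA read by polarization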
HTRA1 inh = HTRA1 (human) protease inhibition; recombinant HTRA1, FP-rhodamine activity-based probe, fluorescence polarization; inhibition, % at 5.96 µM; 0.5% of 340,000 active; in the data active = inhibition above about 36%
SIAE inh = human SIAE inhibition, primary screen; SIAE FP-Rh probe binding, fluorescence polarization; Q9HAT2; inhibition, % at 9.66 µM; 0.69% of 370,000 active;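 active = inhibition above a cutoff: mean of compounds within the control limits plus 3 SD of those, cut at about 17% in these data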
Fam108B counter = counter-screen for RBBP9 inhibitors: inhibitors of mouse Fam108B | recombinant Fam108B, FP-Rh probe fluorescence polarization | inhibition, % at 9.51 µM | 0.33% of 300,000 active | AID 1947;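 active = inhibition above the screen mean inhibition plus 3 SD, computed separately per campaign, cut at about 18% in these data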;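 also: inhibitors lower polarization as less probe binds the enzyme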
PME-1 inh = blocks human protein phosphatase methylesterase 1; recombinant PME-1, FP-Rh probe fluorescence polarization; inhibition, % at 5.9 µM; 0.53% of 320,000 active; Q9Y570;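 active = inhibition above the campaign mean of all compounds plus 3 SD, cut at about 26% in these data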;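 also: competitive labeling of PME-1 active site by serine hydrolase directed probe; inhibitors block probe labeling so polarization falls and inhibition rises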
ABHD4 inh = ABHD4 (mouse) inhibition, primary FP screen. 0.54% of 370,000 active. Q8VD66. purified mABHD4, FP-Rh probe fluorescence polarization. inhibition, % at 8.92 µM;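 active = inhibition exceeding the mean over every tested compound plus 3 SD, cut at about 30% in these data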
Target sequence (Q8VD66 whole entry, looked up): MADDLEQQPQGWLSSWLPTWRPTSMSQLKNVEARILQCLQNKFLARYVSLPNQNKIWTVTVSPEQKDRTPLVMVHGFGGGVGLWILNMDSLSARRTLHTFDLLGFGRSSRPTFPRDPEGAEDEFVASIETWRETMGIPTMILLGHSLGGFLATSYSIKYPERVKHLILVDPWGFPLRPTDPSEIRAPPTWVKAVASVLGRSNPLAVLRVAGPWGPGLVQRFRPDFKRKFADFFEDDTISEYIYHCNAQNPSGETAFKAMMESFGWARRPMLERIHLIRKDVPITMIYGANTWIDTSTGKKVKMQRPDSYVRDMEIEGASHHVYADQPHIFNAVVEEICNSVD
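Assay system: Wild-type mouse ABHD4 protein | Medium: HEPES pH 7.0 buffer, 150 mM NaCl, 0.01% Pluronic F-127 | Incubation: Enzyme–compound pre-incubation 45 min, then probe 60 min, both 25 °C | Technique: Fluorescence polarization with parallel and perpendicular emission, 525/598 nm | Evaluation: % inhibition of FP-Rh probe binding versus controls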
mABHD4 conf = ABHD4 (mouse) inhibition, FP confirmation. shares compounds with ABHD4 inh. AID 720658. purified mABHD4, FP-Rh probe fluorescence polarization. 55% of 1,800 active. inhibition, % at 8.92 µM;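 active = mean inhibition across replicates above the hit cutoff set in the primary screen, cut at about 30% in these data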
SIAE inh conf = confirmation of human SIAE inhibitors; shares compounds with SIAE inh; inhibition, % at 9.66 µM; SIAE FP-Rh activity-based probe, fluorescence polarization; 13% of 2,300 active;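 active = mean inhibition of the replicates above the hit cutoff set in the primary screen, cut at about 17% in these data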;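 also: inhibitors lower polarization as more probe stays unbound to SIAE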
Numbers stand for hits; . = inactive; / = not tested or not shown. The list is not random: actives were taken first. Their share in the collection is about 1.8%.

SMILES	TCR CD3 inh	HTRA1 inh	SIAE inh	Fam108B counter	PME-1 inh	ABHD4 inh	mABHD4 conf	SIAE inh conf
COc1ccc(-c2cc3c(c4c2ccn4C)C2CCC3O2)cn1 (configuration not stated)	.	/	.	/	/	.	/	/
CC1=C([N+](=O)[O-])C(c2cccc(Br)c2)C2=C(N1)c1ccccc1C2=O (configuration not stated)	.	.	28.1	.	33.5	29.7	35.2	.
Cc1nc2c(ccc3nc(NC(=O)c4ccc5c(c4)OCCO5)sc32)s1	.	.	.	.	.	.	/	/
O=C(N/N=C/c1c(O)n(Cc2ccccc2)c(=O)c2ccccc12)c1cccnc1	.	.	26.0	.	.	62.2	73.0	.
Cc1nn(-c2ccccc2)c(C)c1/C=N/Nc1nc2ccccc2[nH]1	.	.	23.8	.	.	42.0	56.0	37.2
O=C(Nc1ccc(F)cc1)Nc1nnc([C@@H]2C[C@H](O)[C@@H](CO)O2)s1	.	/	.	/	/	.	/	/
COc1ccc(Cn2c(O)c(/C=N/NC(=O)c3cccnc3)c3ccccc3c2=O)cc1	.	.	29.4	/	/	31.5	44.9	.
O=C(CCC(=O)c1cccs1)NNC(=O)c1ccc(Cl)cc1	.	.	.	/	.	.	/	/
O=S(=O)(Nc1ccc(O)c2ncccc12)c1ccccc1F	29.4	/	28.9	/	/	39.2	42.0	.
Cc1cc(F)ccc1-c1cc(C(=O)Nc2ccccc2)[nH]n1	.	/	.	/	/	.	/	/
CC(=O)Nc1ccc2[nH]c3ccccc3c2c1	.	.	.	.	.	.	/	/
CCOc1ccc(S(=O)(=O)N(C(=O)c2ccco2)c2cc3sc(=O)oc3c3ccccc23)cc1	.	.	17.9	.	.	42.1	.	.
CCCCCCCCn1ccc(=N)cc1	.	.	.	.	.	.	/	/
Cc1ccc(C2CC(=O)Oc3cc(O)ccc32)cc1 (configuration not stated)	.	.	19.3	.	.	55.1	43.9	.
Oc1ccc(Nc2ccc3ccccc3c2)cc1	.	/	19.7	/	/	39.3	56.4	.
O=C(O)c1cccc(N/N=C/C2=C(Cl)c3cc(Cl)ccc3SC2)c1	.	.	21.2	/	/	29.5	86.5	31.1
COc1cc(/C=N/Nc2nc3ccccc3[nH]2)cc(OC)c1O	.	.	17.8	.	.	37.6	.	.
Cn1cc(/C=N/NC(=O)c2cc3cc(Br)ccc3o2)c2ccccc21	.	/	.	.	.	.	/	/
Nc1ccc2ccc(O)cc2c1	.	.	19.4	/	/	40.5	32.9	.
N=C1S/C(=C\c2ccco2)C(=O)N1c1ccc2c(c1)OCO2	.	.	20.7	.	.	34.2	.	.
Cc1[nH]c2ccccc2c1N=Nc1ccccc1C(=O)O	.	.	34.4	.	30.2	56.3	68.5	.
CCN1C(=O)/C(=C2\SC(=S)N(c3c(C)n(C)n(-c4ccccc4)c3=O)C2=O)c2ccccc21	.	.	.	.	.	.	/	/
COc1cc(-c2csc(N3CCOCC3)n2)cc(OC)c1OC	.	.	.	.	.	.	/	/
CCCOc1ccc2c(c1)C(=NN=C(N)N)c1cc(OCCC)ccc1-2	.	.	18.0	.	.	38.0	51.1	.
CCCCN1C(=O)C(CC(=O)NC2CCCCC2)CC(C(=O)N(C)C)=C1C (configuration not stated)	.	.	.	/	/	.	/	/
SMILES	TCR CD3 inh	HTRA1 inh	SIAE inh	Fam108B counter	PME-1 inh	ABHD4 inh	mABHD4 conf	SIAE inh conf
Cc1cccc(NC(=O)CSc2nnc(SCc3ccc(Cl)cc3)s2)c1	/	/	.	/	/	.	/	/
CC1CCC2(CCC(=O)N2CCCO)CC1 (configuration not stated)	/	/	.	/	/	.	/	/
C/C(=N/Nc1ccnc2cc(Cl)ccc12)c1ccc(N)cc1	.	.	23.0	.	35.8	29.8	33.3	.
COc1ccc2[nH]c3c(NCCC4=CCCCC4)ncnc3c2c1	.	.	49.6	/	/	38.6	60.5	45.0
C=CCn1c(O)c(C2=c3ccccc3=NC2=O)sc1=Nc1ccc(O)cc1	.	.	20.7	.	.	34.6	73.5	.
CN[C@H]1C[C@H]2c3[nH]c4c(-c5ccc6c(c5)OCO6)cccc4c3CCN2C(=O)[C@H]1[C@H](C)O	.	/	.	/	/	.	/	/
c1ccc(Nc2nc(N3CCOCC3)nc(N3CCOCC3)n2)cc1	.	.	.	.	.	.	/	/
CC(=O)Nc1ccc(C(=O)CN2C(=O)NC3(CCCCCC3)C2=O)c(F)c1	.	.	.	/	/	.	/	/
COc1ccccc1/C=N/NC(=O)c1ccc(-c2ccccc2)cc1	.	.	.	.	.	.	/	/
COc1ccc(/C(C)=N/NC(=O)Cc2cc(=O)[nH][nH]2)cc1OC	/	/	.	/	/	.	/	/
C=CCNc1nc(Nc2ccc(OC)c(OC)c2)c2sc(-c3ccccc3)cc2n1	.	/	25.2	/	/	41.6	51.4	32.8
NC(=O)C1CCN(c2nc(-c3ccc(N)cc3)cs2)CC1	/	/	.	/	/	.	/	/
Cc1ccccc1S(=O)Cc1ccc(C(=O)NCCN2CCOCC2)o1 (configuration not stated)	.	.	.	.	.	.	/	/
O=C1N=c2ccccc2=C1c1sc(=S)n(NC(=O)c2ccccc2)c1O	.	.	22.6	.	.	33.2	42.0	30.8
COc1ccc(CNC(=O)CS(=O)(=O)Cc2nc(-c3cccc(OC)c3)oc2C)cc1	.	.	.	.	.	.	/	/
OC1C2CN3CCN(C2)CC1(Cc1ccccc1)C3 (configuration not stated)	.	.	21	.	.	.	/	.
Cc1ccc(S(=O)(=O)N(C(=O)c2ccco2)c2cc3sc(=O)oc3c3ccccc23)cc1	.	.	34.2	.	.	50.2	.	.
Cc1c(/C=N/Nc2nc3ccccc3[nH]2)c2ccccc2n1C	.	.	39.6	.	.	40.5	70.0	20.1
CCc1noc(C)c1C(=O)Nc1cc(S(=O)(=O)N2CCOCC2)ccc1OC(C)C	.	.	.	.	.	.	/	/
Cc1ccc(NC(=O)CN2C(=O)S/C(=C/c3ccc(O)c([N+](=O)[O-])c3)C2=O)cc1C	.	.	24.9	/	/	50.6	62.9	.
Cc1oc2cc([N+](=O)[O-])c(O)c([N+](=O)[O-])c2c1C(=O)c1ccc(Cl)cc1	.	.	.	.	.	.	/	/
COc1ccc(C2(C)CC(C)(C)Nc3ccccc32)cc1 (configuration not stated)	.	.	.	.	.	.	/	/

Screens: PubChem BioAssay, The Scripps Research Institute Molecular Screening Center
